Results reported in ChEMBL document CHEMBL1629588, “Ambuic acid inhibits the biosynthesis of cyclic peptide quormones in gram-positive bacteria” (Antimicrob Agents Chemother, 2009).
Active and inactive are the calls of the source.

What was measured:
[1] = system: Staphylococcus aureus; experiment: Inhibition of agr quorom sensing in Staphylococcus aureus 8325-4 harboring pSB2035 assessed as […] at 50 to 200 uM after 7 hrs by GFP fluorescence reporter gene assay
[2] = system: Enterococcus faecalis; experiment: Antimicrobial activity against Enterococcus faecalis OG1RF assessed as growth inhibition at <1 mM after 5 hrs; format: functional
In short: (§1)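 E. faecalis OG1RF overnight culture (3 µl) inoculated into 0.5 ml THB with sample, grown 5 h at 37°C. Growth read as OD660. Supernatant (25 µl, after 9,100 x g spin) mixed with 0.5 ml azocoll suspension, 4 h at 170 rpm, centrifuged, gelatinase read as OD540. Duplicate experiments, mean ± SD.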

[3] = system: Staphylococcus aureus; experiment: Inhibition of hemolysin production in Staphylococcus aureus 12600T assessed as decrease in hemolytic zone on sheep blood agar at 5 to 20 mM upto 48 hrs […]; format: functional, organism-based
In short: (§2)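 Inhibitor in 50% acetonitrile (5 µl) spotted on sheep blood agar and dried. Plate incubated at 37°C; hemolytic clearance zone around colonies observed and photographed at 16, 24 and 48 h.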

[4] = system: Staphylococcus aureus; experiment: Inhibition of hemolysin production in Staphylococcus aureus 12600T assessed as decrease in hemolytic zone on sheep blood agar at 20 mM after 16 to 48 hrs […]; format: functional, organism-based; details: TDE = time-dependent effect
In short: as §2

[5] = system: Enterococcus faecalis; experiment: Inhibition of gelatinase production in Enterococcus faecalis OG1RF at <1 mM after 5 hrs; format: functional
In short: as §1

[6] = system: Staphylococcus aureus; experiment: Inhibition of quormone AIP-I biosynthesis in Staphylococcus aureus 12600T at 50 uM by LC/MS analysis; format: functional, organism-based
In short: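 S. aureus 12600T overnight culture (20 µl) inoculated into 2 ml TSB-YE, grown 15 h. Filtered (0.22 µm) supernatant (40 µl) analysed by C18 LC/ESI-TOF MS, 20–40% acetonitrile in 0.05% TFA, 0.2 ml/min, 30°C. Extracted ion chromatogram at m/z 961–962.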

[7] = system: Enterococcus faecalis; experiment: Inhibition of GBAP biosynthesis in Enterococcus faecalis OU510 harboring pQU2200 and pQU2301 assessed as proteolytic processing of Hexahistidine-tagged FsrD after 5 hrs by Western blot analysis; format: functional, organism-based
In short: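 OU510 carrying pQU2200 (FsrB') and pQU2301 (His6-tagged FsrD) inoculated (6 µl overnight culture) into 1.0 ml THB with inhibitor at various concentrations. Nisin added at 2 h to induce, cells harvested 3 h later. Cells boiled in SDS-PAGE sample buffer; extracts analysed by Western blot with anti-His-tag antibody. Supernatant GBAP activity read by OU510 gelatinase induction.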

[8] = system: Listeria innocua; experiment: Inhibition of quormone LsrD826 biosynthesis in Listeria innocua ATCC 33090T at 100 uM by LC/MS analysis; format: functional, organism-based
In short: (§3)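 L. innocua ATCC 33090T overnight culture (25 µl) grown 15 h in 5 ml chemically defined medium. Filtered supernatant loaded on C18 cartridge, washed with 10% acetonitrile/0.1% TFA, eluted with 60% acetonitrile/0.1% TFA. Eluate analysed by LC/MS monitoring m/z 699 (LsrD698) and m/z 827 (LsrD826).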

[9] = system: Staphylococcus aureus; experiment: Inhibition of hemolysin production in Staphylococcus aureus 12600T assessed as decrease in hemolytic zone on sheep blood agar at 10 mM after 16 to 48 hrs […]; format: functional, organism-based; details: TDE = time-dependent effect
In short: as §2

[10] = system: Enterococcus faecalis; experiment: Inhibition of gelatinase production in Enterococcus faecalis OG1RF after 5 hrs; format: functional
In short: as §1

[11] = system: Staphylococcus aureus; experiment: Inhibition of hemolysin production in Staphylococcus aureus 12600T assessed as decrease in hemolytic zone on sheep blood agar at 5 mM after 16 to 48 hrs […]; format: functional, organism-based; details: TDE = time-dependent effect
In short: as §2

[12] = system: Staphylococcus aureus; experiment: Inhibition of agr quorom sensing in Staphylococcus aureus 8325-4 harboring pSB2035 assessed as […] at 50 to 200 uM after 7 hrs by GFP assay; format: functional, organism-based
In short: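 S. aureus 8325-4(pSB2035) washed and serially subcultured (1/20 twice, 2 h each), then diluted 1/50 into 200 µl medium with inhibitor, shaken 7 h. OD620 read; cells washed twice in PBS, GFP fluorescence read (ex 490/em 525 nm). Triplicate, mean ± SD. Quenching control: 200 µM added to washed untreated cells, fluorescence followed 15 min.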

[13] = system: Listeria innocua; experiment: Inhibition of quormone LsrD698 biosynthesis in Listeria innocua ATCC 33090T at 100 uM by LC/MS analysis; format: functional, organism-based
In short: as §3

[14] = system: Enterococcus faecalis; experiment: Inhibition of gelatinase production in GBAP-negative Enterococcus faecalis OU510 at 100 uM after 5 hrs in presence of GBAP; format: functional, organism-based
In short: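 Overnight E. faecalis OU510 (3 µl) grown 5 h in 0.5 ml THB containing 100 µM inhibitor plus synthetic GBAP at various concentrations. Supernatant gelatinase measured by azocoll assay (OD540), growth by OD660. Duplicate experiments; gelatinase/growth ratio computed per experiment and averaged.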

CCCCC/C=C/C1=C(CO)[C@H](O)[C@H]2O[C@@]2(C/C=C(\C)C(=O)O)C1=O [AMBUIC ACID]
inactive: Activity [2] | inhibition [14]
active: inhibition [1] | inhibition [3] Dose-dependent effect | inhibition [4] tde | Activity [5] | inhibition [6] | inhibition [7] | inhibition [8] | inhibition [9] tde | inhibition [11] tde | inhibition [12] | inhibition [13]
10 µM: IC50 [10]
